Laboratory results published in ChEMBL document CHEMBL1124286, “(R)-(-)-10-methyl-11-hydroxyaporphine: a highly selective serotonergic agonist” (1988).

Experiments:
Rattus norvegicus [1] = organism: Rattus norvegicus; experiment: Influence on 5-hydroxyindoleacetic acid (5-HIAA)concentration in amygdala region of brain; type: functional, organism-based
How it was run: (§1)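 Male Sprague-Dawley rats (150-250 g) given 4 mg/kg sc; killed 30 min later. Brain regions dissected, weighed, homogenized in 0.01 N HClO4, kept on ice 15 min, centrifuged 13000g 2 min. Supernatant analysed by HPLC with electrochemical detection: C-18 reverse-phase column, 0.1 M sodium phosphate mobile phase with EDTA, octanesulfonic acid, 10% MeOH, pH 3.8; glassy carbon electrode at +0.65. Compared with untreated controls by ANOVA and multiple regression.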

[2] = Ratio of 5-HT concentration to 5-HIAA concentration in parietal cortex region of brain; type: functional; how it was run: as §1
[3] = Ratio of 5-HT concentration to 5-HIAA concentration in hippocampus region of brain; type: functional; how it was run: as §1
Rattus norvegicus [4] = organism: Rattus norvegicus; experiment: Influence on 5-hydroxy tryptamine (5-HT) concentration in hippocampus region of brain; type: functional, organism-based; how it was run: as §1
Rattus norvegicus [5] = organism: Rattus norvegicus; experiment: Influence on 5-hydroxyindoleacetic acid (5-HIAA) concentration in parietal cortex region of brain; type: functional, organism-based; how it was run: as §1
[6] = Ratio of 5-HT concentration to 5-HIAA concentration in caudate region of brain; type: functional; how it was run: as §1
[7] = Ratio of 5-HT concentration to 5-HIAA concentration in amygdala region of brain; type: functional; how it was run: as §1
Rattus norvegicus [8] = organism: Rattus norvegicus; experiment: Influence on 5-hydroxyindoleacetic acid (5-HIAA) concentration in olfactory tubercle region of brain; type: functional, organism-based; how it was run: as §1
Rattus norvegicus [9] = organism: Rattus norvegicus; experiment: Influence on 5-hydroxy tryptamine (5-HT) concentration in amygdala region of brain; type: functional, organism-based; how it was run: as §1
Rattus norvegicus [10] = organism: Rattus norvegicus; experiment: Influence on 5-hydroxy tryptamine (5-HT) concentration in frontal cortex region of brain; type: functional, organism-based; how it was run: as §1
Rattus norvegicus [11] = organism: Rattus norvegicus; experiment: Influence on 5-hydroxyindoleacetic acid (5-HIAA) concentration in frontal cortex region of brain; type: functional, organism-based; how it was run: as §1
Rattus norvegicus [12] = organism: Rattus norvegicus; experiment: Influence on 5-hydroxy tryptamine (5-HT) concentration in septum region of brain; type: functional, organism-based; how it was run: as §1
Rattus norvegicus [13] = organism: Rattus norvegicus; experiment: Influence on 5-hydroxyindoleacetic acid (5-HIAA) concentration in hypothalamus region of brain; type: functional, organism-based; how it was run: as §1
Rattus norvegicus [14] = organism: Rattus norvegicus; experiment: Influence on 5-hydroxy tryptamine (5-HT) concentration in olfactory tubercle region of brain; type: functional, organism-based; how it was run: as §1
Rattus norvegicus [15] = organism: Rattus norvegicus; experiment: Influence on 5-hydroxy tryptamine (5-HT) concentration in hypothalamus region of brain; type: functional, organism-based; how it was run: as §1
[16] = Ratio of 5-HT concentration to 5-HIAA concentration in olfactory tubercle region of brain; type: functional; how it was run: as §1
Rattus norvegicus [17] = organism: Rattus norvegicus; experiment: Influence on 5-hydroxy tryptamine (5-HT) concentration in caudate region of brain; type: functional, organism-based; how it was run: as §1
Rattus norvegicus [18] = organism: Rattus norvegicus; experiment: Influence on 5-hydroxy tryptamine (5-HT) concentration in parietal cortex region of brain; type: functional, organism-based; how it was run: as §1
[19] = Ratio of 5-HT concentration to 5-HIAA concentration in hypothalamus region of brain; type: functional; how it was run: as §1
[20] = Ratio of 5-HT concentration to 5-HIAA concentration in septum region of brain; type: functional; how it was run: as §1
Rattus norvegicus [21] = organism: Rattus norvegicus; experiment: Influence on 5-hydroxyindoleacetic acid (5-HIAA) concentration in caudate region of brain; type: functional, organism-based; how it was run: as §1
Rattus norvegicus [22] = organism: Rattus norvegicus; experiment: Influence on 5-hydroxyindoleacetic acid (5-HIAA) concentration in septum region of brain; type: functional, organism-based; how it was run: as §1
Rattus norvegicus [23] = organism: Rattus norvegicus; experiment: Influence on 5-hydroxyindoleacetic acid (5-HIAA) concentration in hippocampus region of brain; type: functional, organism-based; how it was run: as §1
[24] = Ratio of 5-HT concentration to 5-HIAA concentration in frontal cortex region of brain; type: functional; how it was run: as §1

## CCCN(CCC)C1CCc2cccc(O)c2C1 (centres undefined) [8-OH-DPAT]
Rattus norvegicus [1]
  Concentration: 1 nM/g
[2]
  Ratio: 4.1
[3]
  Ratio: 2.5
Rattus norvegicus [4]
  Concentration: 4.2 nM/g
Rattus norvegicus [5]
  Concentration: 0.8 nM/g
[6]
  Ratio: 1.5
[7]
  Ratio: 5.8
Rattus norvegicus [8]
  Concentration: 1.4 nM/g
Rattus norvegicus [9]
  Concentration: 4.9 nM/g
Rattus norvegicus [10]
  Concentration: 4.2 nM/g
Rattus norvegicus [11]
  Concentration: 0.8 nM/g
Rattus norvegicus [12]
  Concentration: 4.5 nM/g
Rattus norvegicus [13]
  Concentration: 1.9 nM/g
Rattus norvegicus [14]
  Concentration: 8.3 nM/g
Rattus norvegicus [15]
  Concentration: 7.1 nM/g
[16]
  Ratio: 5.9
Rattus norvegicus [17]
  Concentration: 3.6 nM/g
Rattus norvegicus [18]
  Concentration: 3.1 nM/g
[19]
  Ratio: 3.9
[20]
  Ratio: 3
Rattus norvegicus [21]
  Concentration: 2.6 nM/g
Rattus norvegicus [22]
  Concentration: 1.5 nM/g
Rattus norvegicus [23]
  Concentration: 1.7 nM/g
[24]
  Ratio: 5.8
